Test results reported in ChEMBL document CHEMBL1250448, “Inhibitor hijacking of Akt activation” (Nat Chem Biol, 2009).

How the values were obtained:
[1] = target: Tyrosine-protein kinase SYK (Homo sapiens) (UniProt P43405); test: Inhibition of SYK at 1 uM in presence of 10 uM ATP by Select Screen kinase assay relative to untreated control
Procedure, shortened: (§1)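 Commercial SelectScreen profiling panel of 220 purified kinases. Each kinase was tested at a single inhibitor concentration of 1 μM, and activity was expressed as percent inhibition.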

[2] = target: PAS domain-containing serine/threonine-protein kinase (Homo sapiens) (UniProt Q96RG2); test: Inhibition of PASK at 1 uM in presence of 10 uM ATP by Select Screen kinase assay relative to untreated control; procedure, shortened: as §1
[3] = target: Casein kinase I isoform gamma-1 (Homo sapiens) (UniProt Q9HCP0); test: Inhibition of CSNK1G1 at 1 uM in presence of 10 uM ATP by Select Screen kinase assay relative to untreated control
Procedure, shortened: (§2)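 Single-point screen at 1 μM against a panel of 220 purified kinases, run by Invitrogen staff as a SelectScreen profiling service. Read-out is percent inhibition of kinase activity.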

[4] = target: T1, Ephrin type-A receptor 8 (Homo sapiens) (UniProt P29322); test: Inhibition of EPHA8 at 1 uM in presence of 10 uM ATP by Select Screen kinase assay relative to untreated control; procedure, shortened: as §2
T1 sequence (whole entry): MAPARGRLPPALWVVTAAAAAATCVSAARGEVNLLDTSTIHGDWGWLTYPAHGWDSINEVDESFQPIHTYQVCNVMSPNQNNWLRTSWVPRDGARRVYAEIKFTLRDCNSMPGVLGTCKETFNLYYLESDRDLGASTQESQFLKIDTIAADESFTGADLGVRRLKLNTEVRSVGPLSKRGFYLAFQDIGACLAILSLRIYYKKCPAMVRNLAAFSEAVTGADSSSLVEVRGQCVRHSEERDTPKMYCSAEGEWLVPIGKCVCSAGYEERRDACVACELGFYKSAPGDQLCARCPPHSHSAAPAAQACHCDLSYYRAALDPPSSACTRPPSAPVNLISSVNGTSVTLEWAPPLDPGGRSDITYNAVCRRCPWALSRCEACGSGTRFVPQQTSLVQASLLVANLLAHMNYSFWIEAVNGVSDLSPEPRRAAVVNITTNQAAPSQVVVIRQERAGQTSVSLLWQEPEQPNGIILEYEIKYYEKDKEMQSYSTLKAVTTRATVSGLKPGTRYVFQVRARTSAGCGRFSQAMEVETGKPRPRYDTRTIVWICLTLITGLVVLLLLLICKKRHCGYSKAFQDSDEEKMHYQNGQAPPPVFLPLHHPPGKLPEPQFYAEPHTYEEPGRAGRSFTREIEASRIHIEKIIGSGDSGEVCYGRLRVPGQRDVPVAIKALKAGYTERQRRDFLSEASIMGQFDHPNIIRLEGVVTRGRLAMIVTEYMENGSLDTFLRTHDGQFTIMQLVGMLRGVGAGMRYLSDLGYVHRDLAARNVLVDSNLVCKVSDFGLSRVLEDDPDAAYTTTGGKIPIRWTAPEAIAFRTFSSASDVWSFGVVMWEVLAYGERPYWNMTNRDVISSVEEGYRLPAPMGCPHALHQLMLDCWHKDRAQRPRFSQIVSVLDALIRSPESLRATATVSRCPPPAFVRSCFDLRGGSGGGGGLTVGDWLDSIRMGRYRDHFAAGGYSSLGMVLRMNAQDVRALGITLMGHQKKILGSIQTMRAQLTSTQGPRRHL

[5] = target: G protein-coupled receptor kinase 4 (Homo sapiens) (UniProt P32298); test: Inhibition of GRK4 at 1 uM in presence of 10 uM ATP by Select Screen kinase assay relative to untreated control
Procedure, shortened: (§3)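 Single-concentration profiling at 1 μM against a panel of 220 purified kinases, run as an outsourced SelectScreen kinase profiling service. Activity is expressed as percent inhibition.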

[6] = target: G protein-coupled receptor kinase 6 (Homo sapiens) (UniProt P43250); test: Inhibition of GRK6 at 1 uM in presence of 10 uM ATP by Select Screen kinase assay relative to untreated control; procedure, shortened: as §3
[7] = target: Homeodomain-interacting protein kinase 1 (Homo sapiens) (UniProt Q86Z02); test: Inhibition of HIPK1 at 1 uM in presence of 10 uM ATP by Select Screen kinase assay relative to untreated control; procedure, shortened: as §3
[8] = target: T2, MAP kinase-activated protein kinase 5 (Homo sapiens) (UniProt Q8IW41); test: Inhibition of MAPKAPK5 at 1 uM in presence of 10 uM ATP by Select Screen kinase assay relative to untreated control; procedure, shortened: as §3
T2 sequence (whole entry): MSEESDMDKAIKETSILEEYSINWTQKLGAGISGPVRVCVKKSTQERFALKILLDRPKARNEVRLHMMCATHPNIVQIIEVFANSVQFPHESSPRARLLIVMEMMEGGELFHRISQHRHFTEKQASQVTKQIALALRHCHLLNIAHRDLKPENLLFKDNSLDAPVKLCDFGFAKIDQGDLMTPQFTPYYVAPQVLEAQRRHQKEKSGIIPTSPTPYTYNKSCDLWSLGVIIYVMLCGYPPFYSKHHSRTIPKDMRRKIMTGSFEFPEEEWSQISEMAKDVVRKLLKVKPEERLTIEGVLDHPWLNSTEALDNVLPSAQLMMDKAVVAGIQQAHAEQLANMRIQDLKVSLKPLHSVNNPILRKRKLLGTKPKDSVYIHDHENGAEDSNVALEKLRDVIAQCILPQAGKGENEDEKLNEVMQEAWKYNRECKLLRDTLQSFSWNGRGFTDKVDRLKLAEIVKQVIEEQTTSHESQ

[9] = target: Phosphorylase b kinase gamma catalytic chain, skeletal muscle/heart isoform (Homo sapiens) (UniProt Q16816); test: Inhibition of PHKG1 at 1 uM in presence of 100 uM ATP by Select Screen kinase assay relative to untreated control; procedure, shortened: as §1
[10] = target: Serine/threonine-protein kinase PLK3 (Homo sapiens) (UniProt Q9H4B4); test: Inhibition of PLK3 at 1 uM in presence of 10 uM ATP by Select Screen kinase assay relative to untreated control; procedure, shortened: as §1
[11] = target: Aurora kinase C (Homo sapiens) (UniProt Q9UQB9); test: Inhibition of AURKC at 1 uM in presence of 10 uM ATP by Select Screen kinase assay relative to untreated control
Chain of Aurora kinase C (Homo sapiens) (Q9UQB9 whole entry, looked up): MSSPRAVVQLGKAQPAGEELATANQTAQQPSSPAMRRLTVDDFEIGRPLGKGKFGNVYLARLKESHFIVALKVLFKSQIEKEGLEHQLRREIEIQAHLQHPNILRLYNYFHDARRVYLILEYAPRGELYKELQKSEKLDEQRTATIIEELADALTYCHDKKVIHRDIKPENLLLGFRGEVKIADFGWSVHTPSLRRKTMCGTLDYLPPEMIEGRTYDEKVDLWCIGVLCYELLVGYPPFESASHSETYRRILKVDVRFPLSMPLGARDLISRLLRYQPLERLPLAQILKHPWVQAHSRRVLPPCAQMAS

Chain of Serine/threonine-protein kinase PLK3 (Homo sapiens) (Q9H4B4 whole entry, looked up): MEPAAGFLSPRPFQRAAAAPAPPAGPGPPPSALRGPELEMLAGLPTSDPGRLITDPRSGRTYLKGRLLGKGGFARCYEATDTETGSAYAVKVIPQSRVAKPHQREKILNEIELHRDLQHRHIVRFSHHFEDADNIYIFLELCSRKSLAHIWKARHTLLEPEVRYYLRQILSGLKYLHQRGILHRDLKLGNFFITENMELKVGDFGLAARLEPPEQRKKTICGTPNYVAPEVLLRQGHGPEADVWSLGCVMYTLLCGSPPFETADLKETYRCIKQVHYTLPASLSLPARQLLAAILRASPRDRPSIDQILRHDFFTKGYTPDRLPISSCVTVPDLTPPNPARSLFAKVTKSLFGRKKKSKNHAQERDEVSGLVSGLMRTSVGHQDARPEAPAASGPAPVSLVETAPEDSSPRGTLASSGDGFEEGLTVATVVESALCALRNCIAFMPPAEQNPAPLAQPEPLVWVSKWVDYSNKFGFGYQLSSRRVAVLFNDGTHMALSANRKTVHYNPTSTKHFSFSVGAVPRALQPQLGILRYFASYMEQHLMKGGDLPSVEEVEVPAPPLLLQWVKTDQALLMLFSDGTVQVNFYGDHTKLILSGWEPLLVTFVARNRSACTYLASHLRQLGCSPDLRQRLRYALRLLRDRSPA
Chain of Casein kinase I isoform gamma-1 (Homo sapiens) (Q9HCP0 whole entry, looked up, canonical isoform): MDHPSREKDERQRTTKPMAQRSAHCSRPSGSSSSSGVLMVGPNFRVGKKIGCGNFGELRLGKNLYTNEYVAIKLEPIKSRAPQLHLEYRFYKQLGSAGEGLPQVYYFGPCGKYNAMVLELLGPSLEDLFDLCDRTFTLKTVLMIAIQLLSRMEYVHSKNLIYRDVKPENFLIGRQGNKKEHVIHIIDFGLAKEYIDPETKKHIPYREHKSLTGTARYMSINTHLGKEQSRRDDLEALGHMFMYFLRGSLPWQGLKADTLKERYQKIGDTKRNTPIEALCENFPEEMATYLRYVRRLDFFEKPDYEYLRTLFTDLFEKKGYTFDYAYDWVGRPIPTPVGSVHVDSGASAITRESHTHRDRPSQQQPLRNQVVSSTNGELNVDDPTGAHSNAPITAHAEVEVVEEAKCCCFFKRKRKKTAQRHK
Chain of G protein-coupled receptor kinase 4 (Homo sapiens) (P32298 whole entry, looked up): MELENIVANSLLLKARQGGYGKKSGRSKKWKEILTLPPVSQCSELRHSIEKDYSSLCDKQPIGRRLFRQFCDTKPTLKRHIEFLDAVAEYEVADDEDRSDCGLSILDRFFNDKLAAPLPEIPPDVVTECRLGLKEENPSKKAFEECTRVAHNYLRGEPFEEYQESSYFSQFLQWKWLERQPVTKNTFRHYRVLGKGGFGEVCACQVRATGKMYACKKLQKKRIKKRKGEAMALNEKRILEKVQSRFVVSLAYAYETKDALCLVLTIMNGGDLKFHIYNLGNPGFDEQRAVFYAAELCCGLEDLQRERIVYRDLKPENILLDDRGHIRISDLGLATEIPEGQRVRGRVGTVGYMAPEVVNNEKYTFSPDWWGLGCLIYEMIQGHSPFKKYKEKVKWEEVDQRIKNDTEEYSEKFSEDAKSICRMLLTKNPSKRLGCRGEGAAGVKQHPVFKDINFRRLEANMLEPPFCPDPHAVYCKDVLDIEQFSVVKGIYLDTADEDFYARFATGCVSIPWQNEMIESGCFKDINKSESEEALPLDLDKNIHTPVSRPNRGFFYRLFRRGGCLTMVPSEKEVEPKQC
Chain of Homeodomain-interacting protein kinase 1 (Homo sapiens) (Q86Z02 whole entry, looked up): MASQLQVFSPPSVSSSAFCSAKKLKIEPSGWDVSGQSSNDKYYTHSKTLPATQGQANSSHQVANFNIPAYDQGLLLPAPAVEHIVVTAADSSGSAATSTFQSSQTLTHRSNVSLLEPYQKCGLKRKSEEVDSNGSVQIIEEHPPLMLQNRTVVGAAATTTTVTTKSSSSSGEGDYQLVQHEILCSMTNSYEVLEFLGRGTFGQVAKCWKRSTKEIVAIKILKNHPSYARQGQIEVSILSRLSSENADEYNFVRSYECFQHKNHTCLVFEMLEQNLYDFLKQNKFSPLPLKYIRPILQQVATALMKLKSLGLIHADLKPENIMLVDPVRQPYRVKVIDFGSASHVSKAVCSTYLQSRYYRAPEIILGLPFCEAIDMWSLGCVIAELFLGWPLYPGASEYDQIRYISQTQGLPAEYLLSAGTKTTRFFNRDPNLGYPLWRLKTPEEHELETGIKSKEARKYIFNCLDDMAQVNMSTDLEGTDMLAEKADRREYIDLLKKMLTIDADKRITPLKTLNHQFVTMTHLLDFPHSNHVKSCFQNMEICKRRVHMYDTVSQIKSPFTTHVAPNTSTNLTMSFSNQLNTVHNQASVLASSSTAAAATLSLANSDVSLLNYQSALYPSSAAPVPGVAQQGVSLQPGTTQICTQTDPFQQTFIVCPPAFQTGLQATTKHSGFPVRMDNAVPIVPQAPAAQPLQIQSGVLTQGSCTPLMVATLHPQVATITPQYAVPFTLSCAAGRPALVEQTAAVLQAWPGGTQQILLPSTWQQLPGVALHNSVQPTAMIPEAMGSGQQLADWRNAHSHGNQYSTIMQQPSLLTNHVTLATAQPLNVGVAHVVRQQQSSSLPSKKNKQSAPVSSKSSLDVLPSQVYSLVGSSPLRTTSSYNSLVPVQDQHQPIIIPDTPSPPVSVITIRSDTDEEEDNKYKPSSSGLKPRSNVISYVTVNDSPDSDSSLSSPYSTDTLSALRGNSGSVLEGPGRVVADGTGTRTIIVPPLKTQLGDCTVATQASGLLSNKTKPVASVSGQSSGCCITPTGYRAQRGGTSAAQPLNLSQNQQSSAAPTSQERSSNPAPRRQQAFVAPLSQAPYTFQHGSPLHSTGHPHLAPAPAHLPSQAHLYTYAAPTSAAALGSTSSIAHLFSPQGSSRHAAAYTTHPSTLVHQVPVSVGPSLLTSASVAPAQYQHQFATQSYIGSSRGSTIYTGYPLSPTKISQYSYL
Chain of PAS domain-containing serine/threonine-protein kinase (Homo sapiens) (Q96RG2 whole entry, the tested form may be a part, canonical isoform): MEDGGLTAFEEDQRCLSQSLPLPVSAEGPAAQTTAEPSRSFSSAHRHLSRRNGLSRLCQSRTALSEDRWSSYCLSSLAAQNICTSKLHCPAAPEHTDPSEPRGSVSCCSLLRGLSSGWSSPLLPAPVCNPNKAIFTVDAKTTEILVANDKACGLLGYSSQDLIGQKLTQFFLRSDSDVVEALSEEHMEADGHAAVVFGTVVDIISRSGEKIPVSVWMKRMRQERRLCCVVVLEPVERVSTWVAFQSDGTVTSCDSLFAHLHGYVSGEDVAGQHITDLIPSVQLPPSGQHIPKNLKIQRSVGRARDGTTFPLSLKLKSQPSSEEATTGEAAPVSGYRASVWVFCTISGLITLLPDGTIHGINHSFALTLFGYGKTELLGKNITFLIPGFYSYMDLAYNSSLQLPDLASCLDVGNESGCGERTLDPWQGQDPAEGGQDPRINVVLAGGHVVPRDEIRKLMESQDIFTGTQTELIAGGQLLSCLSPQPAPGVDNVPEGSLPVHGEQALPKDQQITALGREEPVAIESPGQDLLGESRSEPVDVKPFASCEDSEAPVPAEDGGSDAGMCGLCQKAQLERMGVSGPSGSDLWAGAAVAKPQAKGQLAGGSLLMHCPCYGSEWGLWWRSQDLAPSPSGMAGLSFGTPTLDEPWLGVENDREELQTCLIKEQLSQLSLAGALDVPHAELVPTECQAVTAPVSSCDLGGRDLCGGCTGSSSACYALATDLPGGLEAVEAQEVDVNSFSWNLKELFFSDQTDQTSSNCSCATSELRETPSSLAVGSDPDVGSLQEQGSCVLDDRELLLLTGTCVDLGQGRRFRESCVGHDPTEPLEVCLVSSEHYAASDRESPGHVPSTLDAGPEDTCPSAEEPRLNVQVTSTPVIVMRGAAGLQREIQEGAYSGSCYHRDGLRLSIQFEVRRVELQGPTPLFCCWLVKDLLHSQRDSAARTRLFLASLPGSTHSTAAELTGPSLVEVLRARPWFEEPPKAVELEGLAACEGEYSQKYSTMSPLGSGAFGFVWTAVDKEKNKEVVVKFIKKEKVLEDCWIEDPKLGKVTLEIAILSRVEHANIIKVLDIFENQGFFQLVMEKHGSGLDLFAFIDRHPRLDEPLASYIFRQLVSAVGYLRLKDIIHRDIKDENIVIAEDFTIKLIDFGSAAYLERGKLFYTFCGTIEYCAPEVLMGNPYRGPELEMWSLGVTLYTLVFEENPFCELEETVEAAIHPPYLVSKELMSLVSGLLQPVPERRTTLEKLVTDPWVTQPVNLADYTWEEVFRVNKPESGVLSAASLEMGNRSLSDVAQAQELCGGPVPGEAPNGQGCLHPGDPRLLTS
Chain of Phosphorylase b kinase gamma catalytic chain, skeletal muscle/heart isoform (Homo sapiens) (Q16816 whole entry, looked up, canonical isoform): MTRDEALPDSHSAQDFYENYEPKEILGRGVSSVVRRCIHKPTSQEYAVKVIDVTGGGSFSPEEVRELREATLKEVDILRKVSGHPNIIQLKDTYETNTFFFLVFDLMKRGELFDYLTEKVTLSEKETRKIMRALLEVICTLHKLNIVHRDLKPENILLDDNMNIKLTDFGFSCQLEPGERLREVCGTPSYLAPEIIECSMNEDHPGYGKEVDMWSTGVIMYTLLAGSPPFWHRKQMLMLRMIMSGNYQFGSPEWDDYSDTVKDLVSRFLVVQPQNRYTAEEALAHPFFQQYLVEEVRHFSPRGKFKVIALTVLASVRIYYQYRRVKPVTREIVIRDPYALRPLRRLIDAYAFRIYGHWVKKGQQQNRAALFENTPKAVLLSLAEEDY

| inhibition [1] [%] | inhibition [2] [%] | inhibition [3] [%] | inhibition [4] [%] | inhibition [5] [%] | inhibition [6] [%] | inhibition [7] [%] | inhibition [8] [%] | inhibition [9] [%] | inhibition [10] [%] | inhibition [11] [%] | Compound |
| --- | --- | --- | --- | --- | --- | --- | --- | --- | --- | --- | --- |
| 12 | 1 | 11 | 16 | 16 | 27 | 34 | 4 | 6 | 27 | 16 | COc1ccccc1N1CCN(c2ncnc3[nH]nc(Br)c23)CC1 |
| 84 | 3 | 10 | 16 | 9 | 2 | 18 | 1 | 58 | 51 | 96 | O=C(NCCCNc1nc(Nc2cccc(NC(=O)N3CCCC3)c2)ncc1I)c1cccs1 |

| Compound | inhibition [1] [%] | inhibition [2] [%] | inhibition [3] [%] | inhibition [4] [%] | inhibition [5] [%] | inhibition [6] [%] | inhibition [7] [%] | inhibition [8] [%] | inhibition [9] [%] | inhibition [10] [%] | inhibition [11] [%] |
| --- | --- | --- | --- | --- | --- | --- | --- | --- | --- | --- | --- |
| Cc1n[nH]c2ccc(-c3cncc(OC[C@@H](N)Cc4c[nH]c5ccccc45)c3)cc12 | 0 | 36 | 62 | 3 | 72 | 78 | 68 | 10 | 76 | 7 | 17 |
